Measured values: paper PMC3244355 (Journal of the American Chemical Society, 2011)
Each block holds one molecule with its values, some of them ahead of it.

Columns and labels:
[1] = photophysical properties; format: physicochemical
How it was run: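 Samples are prepared at 20 μM. Dye–inhibitor conjugate spectra are recorded in 1% DMSO/PBS, pH 7.4, at 25 °C with excitation at 405 nm. Tabulated dye entries are excited at their λmax. Absorption maximum, molar absorptivity, emission maximum and fluorescence quantum yield are reported.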

[2] = chemical stability in aqueous buffer solution; format: physicochemical; conditions: pH 4–9, several days at ambient temperature
How it was run: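 The test dye is held in aqueous buffer across pH 4–9 at ambient temperature for several days. Absorbance/emission properties are monitored, and the solution is checked for decomposition.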

[3] = system: HeLa cells; test: membrane permeability and localization of free dyes, live-cell imaging; format: cell-based, human; conditions: living HeLa cells, 20 μM, 60 minutes, with AlexaFluor546-BSA endocytosis marker
How it was run: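 Live HeLa cells are incubated for 1 h in 20 μM test dye, with 100 μg/mL AlexaFluor546-labeled BSA as a fluid-phase endocytosis marker. Cells are washed free of dye and imaged live by epifluorescence microscopy using a custom filter set matched to 395/500 excitation/emission. Merged images are used to compare dye distribution with marker-containing endosomal vesicles.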

[4] = system: HeLa cells; test: toxicity / cell viability of dye-treated cells; format: cell-based, human; conditions: cells treated for up to 6 h with 100 μM dye
[5] = solubility; format: physicochemical; conditions: variety of solvents
[6] = system: HeLa cells; test: cell-based assay for bipolar spindle assembly / mitotic arrest; design: species or system human; conditions: 4 h; for spindle morphology: HeLa cells, fixed, anti-tubulin antibodies; for EC50: Homo sapiens, HeLa, read-out: EC50 for mitotic arrest in cell-based assay
How it was run: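 HeLa cells are incubated for 4 h with the test compound, alongside an untreated control. They are then fixed and probed with anti-tubulin antibodies, with DNA counterstained. Spindle organization (bipolar vs. monopolar spindle formation) is assessed by fluorescence microscopy.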

[7] = biological target: T1, purified human KSP motor domain (Homo sapiens, UniProt P52732); test: in vitro biochemical assay for microtubule-stimulated KSP ATPase activity
T1 sequence (P52732 18-359 limits assumed): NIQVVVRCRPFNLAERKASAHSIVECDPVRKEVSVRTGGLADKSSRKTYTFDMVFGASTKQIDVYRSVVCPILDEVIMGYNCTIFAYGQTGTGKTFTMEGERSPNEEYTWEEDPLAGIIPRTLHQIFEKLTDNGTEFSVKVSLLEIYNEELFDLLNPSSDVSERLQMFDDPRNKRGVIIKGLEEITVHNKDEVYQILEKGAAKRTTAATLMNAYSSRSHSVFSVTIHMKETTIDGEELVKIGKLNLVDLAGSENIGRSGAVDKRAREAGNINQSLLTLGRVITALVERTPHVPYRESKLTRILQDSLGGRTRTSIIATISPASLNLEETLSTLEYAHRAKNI

[8] = MeOH, 20 μM sample, excited at λmax
[9] = 1%DMSO/PBS pH 7.4, 20 μM sample
[10] = 1%DMSO/PBS pH 7.4, 20 μM sample, excited at λmax
[11] = Acetone, 20 μM sample, excited at λmax
[12] = CH2Cl2, 20 μM sample, excited at λmax
[13] = Toluene, 20 μM sample, excited at λmax
[14] = conjugates, 20 μM in 1% DMSO/PBS, pH 7.4 at 25 °C
[15] = conjugates, 20 μM in 1% DMSO/PBS, pH 7.4 at 25 °C, excited at 405 nm

Φf ([1]; MeOH, 20 μM sample): 0.37
ε ([1]; MeOH, 20 μM sample): 33 800 M^−1cm^−1
λmax ([1]; MeOH, 20 μM sample): 491 nm
λemi [1, 8]: 572 nm
Molecule: F[B-]1(F)N2C=C(n3cc(-c4ccccc4)nn3)C=CC2=N[N+]1=Cc1ccc(-c2cccs2)cc1 [Compound 12, 3,3-Difluoro-6-(4-phenyl-1H-1,2,3-triazol-1-yl)-2-(4-(thiophen-2-yl)benzylidene)-2,3-dihydro-[1,2,4,3]triazaborolo[4,5-a]pyridin-2-ium-3-uide]

Φf ([1]; MeOH, 20 μM sample): 0.38
ε ([1]; MeOH, 20 μM sample): 36 700 M^−1cm^−1
λmax ([1]; MeOH, 20 μM sample): 481 nm
λemi [1, 8]: 572 nm
Molecule: C#CC1=CN2C(=N[N+](=Cc3ccc(-c4cccs4)cc3)[B-]2(F)F)C=C1 [Compound 14, 6-Ethynyl-3,3-difluoro-2-(4-(thiophen-2-yl)benzylidene)-2,3-dihydro-[1,2,4,3]triazaborolo[4,5-a]pyridin-2-ium-3-uide]

Φf [1, 9]: 0.17
ε [1, 9]: 8 600 M^−1cm^−1
λmax [1, 9]: 404 nm
λemi [1, 10]: 491 nm
Φf ([1]; Acetone, 20 μM sample): 0.17
ε ([1]; Acetone, 20 μM sample): 8 600 M^−1cm^−1
λmax ([1]; Acetone, 20 μM sample): 403 nm
λemi [1, 11]: 504 nm
Φf ([1]; CH2Cl2, 20 μM sample): 0.22
ε ([1]; CH2Cl2, 20 μM sample): 9 300 M^−1cm^−1
λmax ([1]; CH2Cl2, 20 μM sample): 408 nm
λemi [1, 12]: 497 nm
Φf ([1]; MeOH, 20 μM sample): 0.21
ε ([1]; MeOH, 20 μM sample): 8 500 M^−1cm^−1
λmax ([1]; MeOH, 20 μM sample): 403 nm
λemi [1, 8]: 493 nm
Φf ([1]; Toluene, 20 μM sample): 0.07
ε ([1]; Toluene, 20 μM sample): 9 800 M^−1cm^−1
λmax ([1]; Toluene, 20 μM sample): 406 nm
λemi [1, 13]: 500 nm
chemical stability in aqueous buffer solution [2]: no decomposition in solution was evident
cell membrane permeability [3]: membrane permeable
solubility in solvents [5]: soluble in a variety of solvents
Molecule: CC(C)=[N+]1N=C2C=CC(Br)=CN2[B-]1(F)F [Compound 16, 6-Bromo-3,3-difluoro-2-(propan-2-ylidene)-2,3-dihydro-[1,2,4,3]triazaborolo[4,5-a]pyridin-2-ium-3-uide]
toxicity / effects on cell viability [4]: no toxicity

Φf ([1]; MeOH, 20 μM sample): 0.20
ε ([1]; MeOH, 20 μM sample): 8 300 M^−1cm^−1
λmax ([1]; MeOH, 20 μM sample): 400 nm
λemi [1, 8]: 496 nm
solubility in solvents [5]: soluble in a variety of solvents
Molecule: CC(C)=[N+]1N=C2C=CC(I)=CN2[B-]1(F)F [Compound 18, 3,3-Difluoro-6-iodo-2-(propan-2-ylidene)-2,3-dihydro-[1,2,4,3]triazaborolo[4,5-a]pyridin-2-ium-3-uide]

Φf [1, 9]: 0.16
ε [1, 9]: 12 300 M^−1cm^−1
λmax [1, 9]: 404 nm
λemi [1, 10]: 492 nm
Φf ([1]; Acetone, 20 μM sample): 0.23
ε ([1]; Acetone, 20 μM sample): 10 800 M^−1cm^−1
λmax ([1]; Acetone, 20 μM sample): 407 nm
λemi [1, 11]: 504 nm
Φf ([1]; CH2Cl2, 20 μM sample): 0.20
ε ([1]; CH2Cl2, 20 μM sample): 11 200 M^−1cm^−1
λmax ([1]; CH2Cl2, 20 μM sample): 406 nm
λemi [1, 12]: 497 nm
Φf ([1]; MeOH, 20 μM sample): 0.21
ε ([1]; MeOH, 20 μM sample): 12 000 M^−1cm^−1
λmax ([1]; MeOH, 20 μM sample): 403 nm
λemi [1, 8]: 492 nm
Φf ([1]; Toluene, 20 μM sample): 0.51
ε ([1]; Toluene, 20 μM sample): 10 600 M^−1cm^−1
λmax ([1]; Toluene, 20 μM sample): 410 nm
λemi [1, 13]: 501 nm
cell membrane permeability [3]: membrane permeable
solubility in solvents [5]: soluble in a variety of solvents
Molecule: CO[B-]1(OC)N2C=C(Br)C=CC2=N[N+]1=C(C)C [Compound 21, 6-Bromo-3,3-dimethoxy-2-(propan-2-ylidene)-2,3-dihydro-[1,2,4,3]triazaborolo[4,5-a]pyridin-2-ium-3-uide]
toxicity / effects on cell viability [4]: no toxicity

Φf ([1]; MeOH, 20 μM sample): 0.21
ε ([1]; MeOH, 20 μM sample): 9 400 M^−1cm^−1
λmax ([1]; MeOH, 20 μM sample): 400 nm
λemi [1, 8]: 476 nm
solubility in solvents [5]: soluble in a variety of solvents
Molecule: CO[B-]1(OC)N2C=C(I)C=CC2=N[N+]1=C(C)C [Compound 22, 6-Iodo-3,3-dimethoxy-2-(propan-2-ylidene)-2,3-dihydro[1,2,4,3]triazaborolo[4,5-a]pyridin-2-ium-3-uide]

ε [1, 14]: 9 900
λmax [1, 14]: 400 nm
Φf [1, 15]: 0.31
λemi [1, 15]: 489 nm
IC50 [7]: 850 nM
EC50 [6]: 1130 nM
Molecule: COc1ccc(C(SCC(N)C(=O)NCCC#CC2=CN3C(=N[N+](=C(C)C)[B-]3(F)F)C=C2)(c2ccccc2)c2ccccc2)cc1 (stereo not drawn) [Compound 25, 6-(4-(2-Amino-3-((4-methoxyphenyl)diphenylmethylthio)propanamido)but-1-ynyl)-3,3-difluoro-2-(propan-2-ylidene)-2,3-dihydro-[1,2,4,3]triazaborolo[4,5-a]pyridin-2-ium-3-uide]
spindle morphology [6]: dose-dependent formation of monopolar spindles

ε [1, 14]: 12 900
λmax [1, 14]: 400 nm
Φf [1, 15]: 0.29
λemi [1, 15]: 486 nm
IC50 [7]: 600 nM
EC50 [6]: 1030 nM
Molecule: COc1ccc(C(SCC(N)C(=O)NCCC#CC2=CN3C(=N[N+](=C(C)C)[B-]3(OC)OC)C=C2)(c2ccccc2)c2ccccc2)cc1 (stereo not drawn) [Compound 26, 6-(4-(2-Amino-3-((4-methoxyphenyl)diphenylmethylthio)propanamido)-but-1-ynyl)-3,3-dimethoxy-2-(propan-2-ylidene)-2,3-dihydro-[1,2,4,3]triazaborolo[4,5-a]pyridin-2-ium-3-uide]
spindle morphology [6]: dose-dependent formation of monopolar spindles

IC50 [7]: 750 nM
EC50 [6]: 580 nM
Molecule: COc1ccc(C(SCC(N)C(=O)NCCOCCN)(c2ccccc2)c2ccccc2)cc1 (stereo not drawn) [Compound 27, 2-Amino-N-(2-(2-aminoethoxy)ethyl)-3-((4-methoxyphenyl)diphenylmethylthio)propanamide]

Further lines, the molecule ahead of its results:

Molecule: 6-Bromo-3,3-difluoro-2-(4-(thiophen-2-yl)benzylidene)-2,3-dihydro-[1,2,4,3]triazaborolo[4,5-a]pyridin-2-ium-3-uide [Compound 8]
Φf ([1]; MeOH, 20 μM sample): 0.71
ε ([1]; MeOH, 20 μM sample): 26 600 M^−1cm^−1
λmax ([1]; MeOH, 20 μM sample): 490 nm
λemi [1, 8]: 562 nm

Molecule: F[B-]1(F)N2C=CC=CC2=N[N+]1=Cc1ccc(-c2cccs2)cc1 [Compound 2, 3,3-Difluoro-2-(4-(thiophen-2-yl)benzylidene)-2,3-dihydro-[1,2,4,3]triazaborolo[4,5-a]pyridine-2-ium-3-uide]
Φf ([1]; MeOH, 20 μM sample): 0.75
ε ([1]; MeOH, 20 μM sample): 28 800 M^−1cm^−1
λmax ([1]; MeOH, 20 μM sample): 472 nm
λemi [1, 8]: 551 nm

Molecule: F[B-]1(F)N2C=C(Cl)C=CC2=N[N+]1=Cc1ccc(-c2cccs2)cc1 [Compound 4]
Φf ([1]; MeOH, 20 μM sample): 0.69
ε ([1]; MeOH, 20 μM sample): 26 800 M^−1cm^−1
λmax ([1]; MeOH, 20 μM sample): 491 nm
λemi [1, 8]: 563 nm

Molecule: F[B-]1(F)N2C=C(Br)C=CC2=N[N+]1=Cc1ccc(-c2cccs2)cc1 [Compound 6, 6-Bromo-3,3-difluoro-2-(4-(thiophen-2-yl)benzylidene)-2,3-dihydro-[1,2,4,3]triazaborolo[4,5-a]pyridin-2-ium-3-uide]
Φf ([1]; MeOH, 20 μM sample): 0.95
ε ([1]; MeOH, 20 μM sample): 32 900 M^−1cm^−1
λmax ([1]; MeOH, 20 μM sample): 482 nm
λemi [1, 8]: 562 nm

Molecule: F[B-]1(F)N2C=C(Br)C=CC2=N[N+]1=Cc1ccccc1 [Compound 10, 2-Benzylidene-6-bromo-3,3-difluoro-2,3-dihydro-[1,2,4,3]triazaborolo[4,5-a]pyridin-2-ium-3-uide]
Φf ([1]; MeOH, 20 μM sample): 0.31
ε ([1]; MeOH, 20 μM sample): 22 600 M^−1cm^−1
λmax ([1]; MeOH, 20 μM sample): 471 nm
λemi [1, 8]: 539 nm

Molecule: COc1ccc(C(SC[C@H](N)C(=O)O)(c2ccccc2)c2ccccc2)cc1 [Compound 19, reference compound]
spindle morphology [6]: dose-dependent formation of monopolar spindles
